Measured values taken from paper PMC12315948 (The FASEB Journal, 2021).

Legend:
[1] = test system: HeLa cells; type: cell-based; conditions: 24 h treatment, 2 h 2.5 µg/mL pyolysin, MTT
Summary of the method: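 HeLa cells grown in DMEM with 10% FBS were seeded at 50,000 cells/mL. At 90% confluence they were treated in serum-free medium with vehicle, 100 µM test compound or 10 µM zaragozic acid, for 24 h or for indicated times. Cells were then challenged for 2 h with control medium or 2.5 µg/mL pyolysin. MTT (1 mg/mL, 2 h) was read at OD570 after DMSO lysis. Values are percentage of control; 4 independent experiments.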

[2] = test system: HeLa cells; test: Cytotoxicity per se in HeLa cells, MTT assay, control challenge; type: cell-based
Summary of the method: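 HeLa cells were seeded at 50,000 cells/mL in DMEM with 10% FBS. At 90% confluence they received serum-free medium with vehicle, 100 µM test compound or zaragozic acid for 24 h. They were then given a 2 h control-medium challenge without toxin. Viability was measured by MTT (1 mg/mL, 2 h; DMSO lysis; OD570) as percentage of control. Each point is one independent passage (n = 12).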

[3] = test system: A549 cells; test: Cytoprotection of A549 cells against streptolysin O; type: cell-based, human; conditions: 24 h: 100 µM MPEX098 or 10 µM zaragozic acid; 2 h challenge
Summary of the method: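 A549 cells were grown in RPMI1640 with 5% FBS, 1% antibiotic-antimycotic and 1% glutamine, then seeded at 50,000 cells/mL. At 90% confluence they were given serum-free medium with vehicle or treatment for 24 h, then challenged 2 h with graded streptolysin O. Viability was read by MTT (1 mg/mL, 2 h, DMSO lysis, OD570). LDH in supernatants was read by the INT/PMS lactate assay at OD450, initially and after 30 min at 37°C, against NADH standards.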

[4] = test system: squalene synthase; conditions: squalene synthase cell free assay; cited from earlier work

## CC(C)=CCC/C(C)=C/CC/C(C)=C/CO[P@@](=O)(O)OP(=O)(O)O (stereo in doubt) [farnesyl diphosphate]
[1]
  cytoprotection against pyolysin by isoprenoid treatment: but not farnesyl diphosphate (P = .12) increased cytoprotection

## C=C(CC[C@]12O[C@H](C(=O)O)[C@@](O)(C(=O)O)[C@](C(=O)O)(O1)[C@H](OC(=O)/C=C/[C@@H](C)C[C@@H](C)CC)[C@H]2O)[C@@H](OC(C)=O)[C@H](C)Cc1ccccc1 [Zaragozic acid, zaragozic acid]
[2]
  cytotoxic concentration per se: […]
[2]; MTT assay, control challenge, 100 µM MPEX098 or 10 µM zaragozic acid, 24 h, n = 12
  cell toxicity per se: 13 ± 3%
[3]
  protection of A549 cells against streptolysin O: protected A549 cells against a range of concentrations of streptolysin O
[4]
  IC50: […]

## CC(C)=CCC/C(C)=C/CC/C(C)=C/CC/C(C)=C/COP(=O)(O)OP(=O)(O)O [geranylgeranyl diphosphate]
[1]
  cytoprotection against pyolysin by isoprenoid treatment: increased cytoprotection against pyolysin
